Several values for one entry are separate records, joined by “and”; a condition that tells them apart may be missing. Identical values can stand only once.
Legend:
Rattus norvegicus [1] = experiment: Tested in vivo for antiinflammatory activity against chronic adjuvant arthritic rat by prophylactic inhibition 1 degree paw after peroral administration of 10 mg/kg of dose; type: functional; conditions: route oral
In short: (§1)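 Prophylactic regimen, rats. Adjuvant is heat-killed Mycobacterium tuberculosis ground to a fine powder in paraffin oil (6 mg/mL); 0.1 mL is injected into the left hind paw. Oral drug is given 1 h before adjuvant challenge, then for 21 consecutive days; controls receive methyl cellulose. Left (1°) and right (2°) hind paw volumes are measured by plethysmograph.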

Rattus norvegicus [2] = experiment: In vivo antiinflammatory activity against rats by RPAR(reverse passive Arthus reaction) synovitis method; type: functional; parameters: concentration or dose not given beside the values
In short: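 Lewis rats, oral drug or placebo 1 h before iv BSA (2.28 mg in saline), then intraarticular rabbit anti-BSA (0.54 mg) into one knee and saline into the other, under light anesthesia. Second oral dose at 3 h; the total of both doses is the calculated dose. About 17 h after induction, subpatellar tissue with synovium is excised and weighed. Response is antibody-minus-saline knee weight, tested by analysis of variance.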

Rattus norvegicus [3] = experiment: Tested in vivo for antiinflammatory activity against chronic adjuvant arthritic rat by prophylactic inhibition 2 degree paw after peroral administration of 10 mg/kg of dose; type: functional; conditions: route oral; in short: as §1
Rattus norvegicus [4] = experiment: Compound was tested in vivo for antiinflammatory activity against chronic adjuvant arthritic rat by prophylactic inhibition 2 degree paw after peroral administration of 25 mg/kg of dose; type: functional; conditions: route oral
Rattus norvegicus [5] = experiment: Compound was tested in vivo for antiinflammatory activity against chronic adjuvant arthritic rat by prophylactic inhibition 1 degree paw after peroral administration of 25 mg/kg of dose; type: functional; conditions: route oral
[6] = biological target: T1, Polyunsaturated fatty acid 5-lipoxygenase (Rattus norvegicus) (UniProt P12527); experiment: In vitro inhibitory activity against Lipoxygenase in rat neutrophils at a dose of 50 uM
T1 sequence (whole entry): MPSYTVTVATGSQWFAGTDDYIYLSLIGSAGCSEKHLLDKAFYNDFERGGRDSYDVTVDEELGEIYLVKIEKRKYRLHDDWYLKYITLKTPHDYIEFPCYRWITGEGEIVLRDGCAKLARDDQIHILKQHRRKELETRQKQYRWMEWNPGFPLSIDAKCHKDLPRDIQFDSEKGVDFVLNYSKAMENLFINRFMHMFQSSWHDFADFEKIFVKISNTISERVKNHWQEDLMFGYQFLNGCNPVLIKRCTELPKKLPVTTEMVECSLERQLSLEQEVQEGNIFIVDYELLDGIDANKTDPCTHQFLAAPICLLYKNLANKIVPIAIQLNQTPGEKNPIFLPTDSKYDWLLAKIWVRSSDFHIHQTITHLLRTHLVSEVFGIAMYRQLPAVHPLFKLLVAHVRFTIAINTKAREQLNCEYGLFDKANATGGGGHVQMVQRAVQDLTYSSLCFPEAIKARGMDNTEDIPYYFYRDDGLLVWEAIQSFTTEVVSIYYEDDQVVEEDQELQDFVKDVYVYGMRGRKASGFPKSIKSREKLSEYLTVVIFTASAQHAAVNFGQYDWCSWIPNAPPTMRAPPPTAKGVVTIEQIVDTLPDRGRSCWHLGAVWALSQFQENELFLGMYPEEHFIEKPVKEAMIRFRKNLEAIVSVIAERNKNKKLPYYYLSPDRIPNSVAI
In short: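 Neutrophils come from the 4 h pleural exudate of male Wistar-Lewis rats given iv BSA plus intrapleural rabbit anti-BSA IgG. Cells are washed, red cells lysed with NH4Cl, and resuspended at about 5×10^6 cells/0.1 mL in Tris pH 7.4 with NaCl and 1 mM CaCl2. Cells are preincubated with compound 4 min at room temperature.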

[7] = biological target: Cyclooxygenase (Rattus norvegicus) (UniProt P35355+Q63921); experiment: In vitro inhibitory activity against Prostaglandin G/H synthase in rat neutrophils at a dose of 50 uM

Structure (SMILES)	Inhibition (Rattus norvegicus [2]) [%]	also measured
CCCCc1c(O)n(-c2ccc(F)cc2)c2nc3c(c(=O)n(C)c(=O)n3C)n2c1=O	26	inhibition in vivo at 10 mg/kg (Rattus norvegicus [1]): 29%; inhibition in vivo at 10 mg/kg (Rattus norvegicus [3]): 35%
CCCc1c(OC)n2c3c(=O)n(C)c(=O)n(C)c3nc2n(Cc2ccccc2)c1=O	17	–
CCOCCc1c(O)n(Cc2ccccc2)c2nc3c(c(=O)n(C)c(=O)n3C)n2c1=O	8	–
CCCCc1c(O)n(-c2ccccc2)c2nc3c(c(=O)n(C)c(=O)n3C)n2c1=O	11	–
CC(=O)OCCc1c(O)n(Cc2ccccc2)c2nc3c(c(=O)n(C)c(=O)n3C)n2c1=O	1	–
CCCCCCn1c(O)c(CCC)c(=O)n2c3c(=O)n(C)c(=O)n(C)c3nc12	37	inhibition in vivo at 10 mg/kg (Rattus norvegicus [1]): 28%; inhibition in vivo at 10 mg/kg (Rattus norvegicus [3]): 43%
CSc1ccc(Cn2c(O)c(CC=C(C)C)c(=O)n3c4c(=O)n(C)c(=O)n(C)c4nc23)cc1	–	inhibition in vivo at 25 mg/kg (Rattus norvegicus [4]): 63%; inhibition in vivo at 25 mg/kg (Rattus norvegicus [5]): 0%
Cc1c(O)n(Cc2ccc(Cl)cc2)c2nc3c(c(=O)n(C)c(=O)n3C)n2c1=O	28	–
CC[S+]([O-])CCc1c(O)n(Cc2ccccc2)c2nc3c(c(=O)n(C)c(=O)n3C)n2c1=O (configuration not stated)	0	–
CC(C)c1c(O)n(CCc2ccccc2)c2nc3c(c(=O)n(C)c(=O)n3C)n2c1=O	17	–
COc1ccc(Cn2c(O)c(CC=C(C)C)c(=O)n3c4c(=O)n(C)c(=O)n(C)c4nc23)cc1	10	inhibition [6]: 0% and 15%; inhibition [7]: 73%
Cn1c(=O)c2c(nc3n(Cc4ccccc4)c(O)cc(=O)n23)n(C)c1=O	11	–
CCCCn1c(=O)c2c(nc3n(CCc4ccccc4)c(O)c(CCC)c(=O)n23)n(CCCC)c1=O	0	–
C#CCc1c(O)n(Cc2ccc(F)cc2)c2nc3c(c(=O)n(C)c(=O)n3C)n2c1=O	24	inhibition [6]: 8% and 5%; inhibition [7]: 3%; inhibition in vivo at 25 mg/kg (Rattus norvegicus [4]): 19%; inhibition in vivo at 25 mg/kg (Rattus norvegicus [5]): 10%
Cn1c(=O)c2c(nc3n(Cc4ccccc4)c(O)c(CCO)c(=O)n23)n(C)c1=O	17	–
CCCCn1c(=O)c2c(nc3n(Cc4cccs4)c(O)c(CCC)c(=O)n23)n(CCCC)c1=O	14	–
CC(=O)Nc1c(O)n(Cc2ccccc2)c2nc3c(c(=O)n(C)c(=O)n3C)n2c1=O	20	–
CC(C)Cc1c(O)n(Cc2ccccc2)c2nc3c(c(=O)n(C)c(=O)n3C)n2c1=O	17	–
CCCCc1c(O)n(Cc2ccc(Cl)c(Cl)c2)c2nc3c(c(=O)n(C)c(=O)n3C)n2c1=O	33	inhibition in vivo at 10 mg/kg (Rattus norvegicus [1]): 0%; inhibition in vivo at 10 mg/kg (Rattus norvegicus [3]): 17%
Cc1c(O)n(CCc2ccccc2)c2nc3c(c(=O)n(C)c(=O)n3C)n2c1=O	14	–

Structure (SMILES)	Inhibition (Rattus norvegicus [2]) [%]	also measured
CCCc1c(O)n(Cc2cccs2)c2nc3c(c(=O)n(C)c(=O)n3C)n2c1=O	9	inhibition in vivo at 10 mg/kg (Rattus norvegicus [1]): 20%; inhibition in vivo at 10 mg/kg (Rattus norvegicus [3]): 9%
Cn1c(=O)c2c(nc3n(Cc4ccccc4)c(O)c(CC(=O)O)c(=O)n23)n(C)c1=O	11	–
Cn1c(=O)c2c(nc3n(Cc4ccccc4)c(O)c(C4C=CCCC4)c(=O)n23)n(C)c1=O (configuration not stated)	25	inhibition [6]: 25% and 38%; inhibition [7]: 17%; inhibition in vivo at 10 mg/kg (Rattus norvegicus [1]): 8%; inhibition in vivo at 10 mg/kg (Rattus norvegicus [3]): 2%
CCCCc1c(O)n(Cc2ccc(Cl)cc2)c2nc3c(c(=O)n(C)c(=O)n3C)n2c1=O	16	–
CCCCc1c(O)n(Cc2ccc(F)cc2)c2nc3c(c(=O)n(CCCC)c(=O)n3CCCC)n2c1=O	6	–
CCCc1c(O)n(CCc2ccccc2)c2nc3c(c(=O)n(C)c(=O)n3C)n2c1=O	27	inhibition in vivo at 10 mg/kg (Rattus norvegicus [1]): 14%; inhibition in vivo at 10 mg/kg (Rattus norvegicus [3]): 38%
CCOC(=O)c1ccc(Cn2c(O)c(CC=C(C)C)c(=O)n3c4c(=O)n(C)c(=O)n(C)c4nc23)cc1	–	inhibition in vivo at 25 mg/kg (Rattus norvegicus [4]): 10%; inhibition in vivo at 25 mg/kg (Rattus norvegicus [5]): 0%
CCCCn1c(=O)c2c(nc3n(Cc4ccccc4)c(O)c(CCC)c(=O)n23)n(CCCC)c1=O	12	–
CC(C)Cc1c(O)n(-c2ccccc2)c2nc3c(c(=O)n(C)c(=O)n3C)n2c1=O	16	–
C/C=C/Cc1c(O)n(Cc2ccccc2)c2nc3c(c(=O)n(C)c(=O)n3C)n2c1=O	12	inhibition [6]: 26% and 29%; inhibition [7]: 49%; inhibition in vivo at 10 mg/kg (Rattus norvegicus [1]): 17%; inhibition in vivo at 10 mg/kg (Rattus norvegicus [3]): 24%
CCCCC1C(=O)N(Cc2ccccc2)c2nc3ccccc3n2C1=O (configuration not stated)	0	–
Cc1c(O)n(Cc2ccccc2)c2nc3c(c(=O)n(C)c(=O)n3C)n2c1=O	8	–
COC(=O)Cc1c(O)n(Cc2ccccc2)c2nc3c(c(=O)n(C)c(=O)n3C)n2c1=O	14	–
Cn1c(=O)c2c(nc3n(Cc4ccc(F)cc4)c(O)c(Cc4ccccc4)c(=O)n23)n(C)c1=O	10	–
CC(C)=CCc1c(O)n(Cc2ccc([S+](C)[O-])cc2)c2nc3c(c(=O)n(C)c(=O)n3C)n2c1=O (configuration not stated)	–	inhibition in vivo at 25 mg/kg (Rattus norvegicus [4]): 47%; inhibition in vivo at 25 mg/kg (Rattus norvegicus [5]): 13%
CCS(=O)(=O)CCc1c(O)n(Cc2ccccc2)c2nc3c(c(=O)n(C)c(=O)n3C)n2c1=O	6	–
CCCCn1c(=O)c2c(nc3n(Cc4ccc(OC)cc4)c(O)c(CCC)c(=O)n23)n(CCCC)c1=O	5	–
CCCc1c(O)n(Cc2ccc(OC)cc2)c2nc3c(c(=O)n(C)c(=O)n3C)n2c1=O	11	–
CCCCc1c(O)n(CC2CCCCC2)c2nc3c(c(=O)n(C)c(=O)n3C)n2c1=O	25	inhibition in vivo at 10 mg/kg (Rattus norvegicus [1]): 11%; inhibition in vivo at 10 mg/kg (Rattus norvegicus [3]): 34%
Cc1c(O)n(Cc2ccc(F)cc2)c2nc3c(c(=O)n(C)c(=O)n3C)n2c1=O	36	–

Structure (SMILES)	Inhibition (Rattus norvegicus [2]) [%]	also measured
CCCCc1c(O)n(Cc2ccc(Cl)cc2Cl)c2nc3c(c(=O)n(C)c(=O)n3C)n2c1=O	31	inhibition in vivo at 10 mg/kg (Rattus norvegicus [1]): 0%; inhibition in vivo at 10 mg/kg (Rattus norvegicus [3]): 29%
Cn1c(=O)c2c(nc3n(Cc4ccccc4)c(O)c(N)c(=O)n23)n(C)c1=O	11	–
CC(C)c1c(O)n(Cc2ccccc2)c2nc3c(c(=O)n(C)c(=O)n3C)n2c1=O	0	–
CCCCC1C(=O)N(Cc2ccccc2)c2nc3ncncc3n2C1=O (configuration not stated)	21	inhibition in vivo at 10 mg/kg (Rattus norvegicus [1]): 0%; inhibition in vivo at 10 mg/kg (Rattus norvegicus [3]): 26%
CCCCn1c(=O)c2c(nc3n(Cc4ccccc4)c(O)c(C)c(=O)n23)n(CCCC)c1=O	27	–
CCO/C(O)=c1\c(=O)n(Cc2ccccc2)c2nc3c(c(=O)n(C)c(=O)n3C)n2c1=O	0	–
C#CCc1c(O)n(Cc2ccccc2)c2nc3c(c(=O)n(C)c(=O)n3C)n2c1=O	27	inhibition [6]: 11% and 7%; inhibition [7]: 9%; inhibition in vivo at 10 mg/kg (Rattus norvegicus [1]): 6%; inhibition in vivo at 10 mg/kg (Rattus norvegicus [3]): 27%
CCCc1c(O)n(-c2ccc(F)cc2)c2nc3c(c(=O)n(C)c(=O)n3C)n2c1=O	27	–
CCCCC1C(=O)N(Cc2ccccc2)c2nc3nccnc3n2C1=O (configuration not stated)	15	inhibition in vivo at 10 mg/kg (Rattus norvegicus [1]): 0%; inhibition in vivo at 10 mg/kg (Rattus norvegicus [3]): 8%
CCCc1c(O)n(Cc2ccccn2)c2nc3c(c(=O)n(C)c(=O)n3C)n2c1=O	17	–
CCCCn1c(=O)c2c(nc3n(Cc4ccc(F)cc4)c(O)c(CCC)c(=O)n23)n(CCCC)c1=O	8	–
CCSCCc1c(O)n(Cc2ccccc2)c2nc3c(c(=O)n(C)c(=O)n3C)n2c1=O	0	–
CN(C)CCc1c(O)n(Cc2ccccc2)c2nc3c(c(=O)n(C)c(=O)n3C)n2c1=O	0	–
CCCCc1c(O)n(Cc2ccccc2)c2nccn2c1=O	17	–
Cc1c(O)n(-c2ccccc2)c2nc3c(c(=O)n(C)c(=O)n3C)n2c1=O	14	–
Cn1c(=O)c2c(nc3n(Cc4ccccc4)c(O)c(Cc4ccccc4)c(=O)n23)n(C)c1=O	16	–
CCCc1c(O)n(-c2ccccc2)c2nc3c(c(=O)n(C)c(=O)n3C)n2c1=O	11	–
CCCc1c(O)n(Cc2ccc(Cl)cc2)c2nc3c(c(=O)n(C)c(=O)n3C)n2c1=O	53	–

Source: ChEMBL document CHEMBL1123282, “Antiinflammatory activity of substituted 6-hydroxypyrimido[2,1-f]purine-2,4,8(1H,3H,9H)-triones. Atypical nonsteroidal antiinflammatory agents” (J Med Chem, 1986)
